These results are taken from PMC9134407 (ACS Omega, 2022).

The structures appear in SMILES notation. Some results are limits rather than exact numbers.

The nature of series [1]: Cell-Titer Blue cytotoxicity assay. Format: cell-based. The note with it: human, HEK293T cells.
Series [2] has as its target T1, human FXR (Homo sapiens, UniProt Q96RI1).
T1 sequence (Q96RI1 1-486): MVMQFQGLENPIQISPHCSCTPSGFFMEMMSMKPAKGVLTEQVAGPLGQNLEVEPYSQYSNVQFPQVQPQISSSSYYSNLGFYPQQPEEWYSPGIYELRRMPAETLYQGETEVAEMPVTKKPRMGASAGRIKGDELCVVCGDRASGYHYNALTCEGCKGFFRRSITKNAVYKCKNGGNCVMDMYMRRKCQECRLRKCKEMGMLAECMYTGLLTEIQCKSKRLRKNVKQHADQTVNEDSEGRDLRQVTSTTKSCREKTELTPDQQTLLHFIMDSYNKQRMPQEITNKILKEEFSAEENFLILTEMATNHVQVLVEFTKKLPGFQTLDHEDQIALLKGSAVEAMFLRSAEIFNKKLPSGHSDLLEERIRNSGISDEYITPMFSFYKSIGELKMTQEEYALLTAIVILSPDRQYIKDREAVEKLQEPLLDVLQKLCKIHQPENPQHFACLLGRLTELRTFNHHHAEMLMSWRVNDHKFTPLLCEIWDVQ
The experiment in a line: cell-based luciferase reporter assay. The note with it: for inhibition at 10 µM: HEK-293T. An outline of the steps:
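HEK293T cells transiently cotransfected with a human FXR expression vector and an SHP promoter luciferase reporter (SHP-luc). Transactivation was driven by GW4064 at 10 μM, with or without test compound. FXR-dependent reporter activity was read as luciferase signal.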
A general note: A reporter such as luciferase makes a cellular process visible.

The subject of series [3] is FXR. Particulars: read-out: IC50 FXR antagonist; cited from earlier work.

For orientation: viability means a per cent measure of how many cells are alive, often set against a control. Read a low viability as more harm to the cells. Usually inhibition stands for the percentage by which the read-out fell short of the control. Lower therefore signals a weak effect. What is called IC50 is the concentration that inhibits the measured activity by half.

Consider `CC(=O)O[C@@H]1CC[C@]2(C)C(=O)[C@H](C3CC[C@H]([C@H](C)CCCC(C)C)[C@@]3(C)CC(=O)O)CC[C@H]2C1` (stereo partly shown) [Compound 3a], for which the viability at 10 µM in series [1] is above 100%. 10 µM produced 54.7 ± 6.2% inhibition in series [2].

In turn, `CC(=O)O[C@H]1CC[C@]2(C)C(=O)[C@H](C3CC[C@H]([C@H](C)CCCC(C)C)[C@@]3(C)CC(=O)O)CC[C@H]2C1` (stereo partly shown) [Compound 3b] came in with a viability at 10 µM in series [1] above 100%. The compound further came in with an inhibition at 10 µM in series [2] of 24.9 ± 2%.

`CC(C)CCC[C@@H](C)[C@H]1CCC([C@@H]2CC[C@H]3C[C@H](O)CC[C@]3(C)C2=O)[C@]1(C)CC(=O)O` (stereo partly shown) [Compound 4a] had a viability at 10 µM in series [1] above 100%. Besides, the inhibition at 10 µM in series [2] was found to be 53.1 ± 4.9%.

Regarding `CC(C)CCC[C@@H](C)[C@H]1CCC([C@@H]2CC[C@H]3C[C@@H](O)CC[C@]3(C)C2=O)[C@]1(C)CC(=O)O` (stereo partly shown) [Compound 4b], the viability at 10 µM in series [1] was above 100%. Further, testing at 10 µM in series [2] gave an inhibition of 14.1 ± 4.1%.

`CC(C)CCC[C@@H](C)[C@H]1CCC([C@@H]2CC[C@H]3C[C@H](O)CC[C@]3(C)C2=O)[C@]1(C)C/C=C/C(=O)O` (stereo partly shown) [Compound 7] came in with a viability at 10 µM in series [1] above 100%. Further, at 10 µM the inhibition in series [2] was 76.3 ± 1.9%.

As for `CC(C)CCC[C@@H](C)[C@H]1CCC([C@@H]2CC[C@H]3C[C@H](O)CC[C@]3(C)C2=O)[C@]1(C)CCCC(=O)O` (stereo partly shown) [Compound 8], in series [1], the viability stood at 41.1% and the viability at 10 µM is above 100%. In series [2], the IC50 came out at 7.7 µM and the inhibition at 10 µM was 85.8 ± 2.4%.

Consider `C[C@H](CCC(=O)NCC(=O)O)[C@H]1CC[C@H]2[C@@H]3[C@@H](O)C[C@@H]4C[C@H](O)CC[C@]4(C)[C@H]3CC[C@]12C` [GUDCA, glycoursodeoxycholic acid], for which the IC50 in series [3] was 77.2 µM.

Consider `C[C@H](CCC(=O)O)[C@H]1CC[C@H]2[C@@H]3[C@H](O)[C@H](O)[C@@H]4C[C@H](O)CC[C@]4(C)[C@H]3CC[C@]12C` [HCA, hyocholic acid, reference compound], for which the IC50 in series [3] is 70.1 µM; in series [2], 27.3 µM. In series [1], this compound registered a viability above 100%.

Consider `C[C@H](CCC(=O)NCCS(=O)(=O)O)[C@H]1CC[C@H]2[C@@H]3[C@@H](O)C[C@@H]4C[C@H](O)CC[C@]4(C)[C@H]3CC[C@]12C` [TUDCA, tauroursodeoxycholic acid], for which the IC50 in series [3] is 75.1 µM.
